Measurements from ChEMBL document CHEMBL1268935, “3-O-arylmethylgalangin, a novel isostere for anti-HCV 1,3-diketoacids (DKAs)” (Bioorg Med Chem, 2010).

Legend:
[1] = Inhibition of HCV recombinant NS5B polymerase using [alpha32p]GTP after 30 mins by scintillation counting; set-up: species or system Hepacivirus hominis
In short: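 Recombinant NS5B primer/template-directed transcription in 30 mM Tris–HCl pH 7.2; compounds at various concentrations from 10% DMSO–water stocks, final DMSO 1%; stopped with 33 mM EDTA; products captured on DEAE filters, washed with 5% dibasic sodium phosphate, scintillation counted. IC50 estimated from primary cpm data, triplicate.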

[2] = Selectivity index, ratio of CC50 for human HuH5.2 cells to EC50 for HCV genotype 1 harboring luc-ubi-neo fusion gene
In short: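 SI is CC₅₀/EC₅₀, both measured in Huh-5-2 replicon cells seeded at 5 × 10³/well. For CC₅₀, serial dilutions in complete DMEM without G418 were added 24 h after seeding, cells grew 3 days at 37 °C, and cell number was read by WST-1. EC₅₀ came from the 4-day replicon luciferase assay run with G418.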

[3] = Cytotoxicity against human HuH5.2 cells after 3 days by WST-1 assay; assay type: cell-based, Huh-5-2
In short: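 Huh-7-derived Huh-5-2 cells carrying subgenomic genotype 1 HCV replicon (luc-ubi-neo); 5 × 10³ cells/well seeded in complete DMEM with G418; serial compound dilutions in DMEM without G418 added 24 h after seeding; proliferation 3 days at 37 °C; cell number by WST-1. CC50 = concentration reducing cell proliferation by 50%.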

Hepatitis C virus = test: Antiviral activity against HCV genotype 1 harboring luc-ubi-neo fusion gene infected in human Huh7 cells assessed as inhibition of viral RNA replication after 4 days by luciferase assay; assay type: functional, organism-based, Hepacivirus hominis; conditions: genotype 1, Huh-7, 96 h
In short: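 Huh-5-2 cells (Huh-7 carrying a subgenomic genotype 1 HCV replicon with luc-ubi-neo fusion gene) were seeded at 5 × 10³/well in complete DMEM with G418 and held 24 h at 37 °C, 5% CO₂. Medium was refreshed with G418 and compounds added from DMSO stock, then incubated 4 days at 37 °C. Luciferase was read out, and EC₅₀ was taken as 50% inhibition of replicon RNA replication. Interferon α-2b at 10,000 units/well served as reference.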

Row | SMILES | IC50 [1] [µM] | Ratio CC50/EC50 [2] | CC50 at 72 h [3] [µM] | EC50 (Hepatitis C virus) [µM]
1 | O=c1c(OCc2ccc([N+](=O)[O-])cc2)c(-c2ccccc2)oc2cc(O)cc(O)c12 | > 50 | 5.7 | 40 | 7
2 | O=c1c(OCc2ccccc2Br)c(-c2ccccc2)oc2cc(O)cc(O)c12 | 10.5 | 1.3 | 12 | 9
3 | O=c1c(OCc2ccc(Cl)cc2)c(-c2ccccc2)oc2cc(O)cc(O)c12 | 0.3 | 2.4 | 36 | 15
4 | N#Cc1ccccc1COc1c(-c2ccccc2)oc2cc(O)cc(O)c2c1=O | 11 |  | > 100 | 5
5 | Cc1ccc(COc2c(-c3ccccc3)oc3cc(O)cc(O)c3c2=O)cc1 | 45.2 | 2.9 | 40 | 14
6 | Cc1cccc(COc2c(-c3ccccc3)oc3cc(O)cc(O)c3c2=O)c1 | 30 | 1 | 29 | 28
7 | N#Cc1ccc(COc2c(-c3ccccc3)oc3cc(O)cc(O)c3c2=O)cc1 | 1.3 | 4.8 | 48 | 10
8 | N#CCCCOc1ccccc1C(=O)/C=C(\O)C(=O)O | 0.35 |  |  | 
9 | O=c1c(OCc2cccc([N+](=O)[O-])c2)c(-c2ccccc2)oc2cc(O)cc(O)c12 | 6.4 | 6.2 | 31 | 5
10 | COc1ccc(COc2c(-c3ccccc3)oc3cc(O)cc(O)c3c2=O)cc1 | 29.5 | 5.7 | 57 | 10
11 | O=c1c(OCc2ccccc2[N+](=O)[O-])c(-c2ccccc2)oc2cc(O)cc(O)c12 | > 50 | 4.3 | 51 | 12
12 | N#Cc1cccc(COc2c(-c3ccccc3)oc3cc(O)cc(O)c3c2=O)c1 | 0.2 | 0.6 | 21 | 36
13 | O=c1c(OCc2cccc(Cl)c2)c(-c2ccccc2)oc2cc(O)cc(O)c12 | 0.1 | 1.8 | 46 | 25
14 | COc1ccccc1COc1c(-c2ccccc2)oc2cc(O)cc(O)c2c1=O | > 50 | 1.9 | 53 | 28
15 | O=c1c(OCc2ccccc2Cl)c(-c2ccccc2)oc2cc(O)cc(O)c12 | > 50 |  | > 100 | 38
16 | O=c1c(OCc2ccc(Br)cc2)c(-c2ccccc2)oc2cc(O)cc(O)c12 | 1.4 | 0.2 | 2 | 12
17 | COc1cccc(COc2c(-c3ccccc3)oc3cc(O)cc(O)c3c2=O)c1 | 21 |  | 28 | 22
18 | O=c1c(OCc2cccc(Br)c2)c(-c2ccccc2)oc2cc(O)cc(O)c12 | 4.6 | 0.8 | 15 | 18
19 | Cc1ccccc1COc1c(-c2ccccc2)oc2cc(O)cc(O)c2c1=O | 7.2 | 1.6 | 55 | 34
